Results from different studies.
Protocols differ between the studies behind these lines. Converted amounts (≈) assume the structure as drawn.

SMILES	tested on	test	system	conditions	endpoint	result
CCc1nc(C(N)=O)c(Nc2ccc(N3CCC(N4CCN(C)CC4)CC3)c(OC)c2)nc1NC1CCOCC1	K562	cell growth or viability, resazurin		72 h	GI50	2.3 µM
O=C(/C=C/c1cccc(C(=O)NO)c1)NO	OCI-Ly1	cell growth or viability, ATP luminescence		1 µM, 5 days	viability	72.5%
CC1(C)S[C@@H]2[C@H](NC(=O)[C@H](N)c3ccccc3)C(=O)N2[C@H]1C(=O)O	Staphylococcus epidermidis	microbial growth		clinical isolate	MIC90	8 µg/mL (≈ 22.9 µM)
O=C(Nc1nccs1)c1ccc(-c2nc3ccc4[nH]ncc4c3c3c2CCCC3)cc1	K562	cell growth or viability, resazurin		72 h	GI50	> 10 µM
CCCCCCCCCCCCCCCCCCOc1ccccc1CC(=O)OCC[N+]1(C)CCCC1	HOP-92	cell growth or viability, SRB		10 µM	inhibition	67.3%
CN(C)CCN(C)C(=O)c1ccc(-c2nc3ccc4[nH]ncc4c3c3c2CCCCC3)cn1	K562	cell growth or viability, resazurin		72 h	GI50	9.2 µM
C=C[C@]1(C)C[C@@H](OC(=O)CS[C@@H]2C[C@H]3CC[C@@H](C2)N3C)[C@]2(C)[C@H](C)CC[C@]3(CCC(=O)[C@H]32)[C@@H](C)[C@@H]1O	Staphylococcus epidermidis	microbial growth		clinical isolate	MIC50	0.0312 µg/mL (≈ 0.0604 µM)
CN(C)CCNC(=O)c1ccc(-c2nc3ccc4[nH]ncc4c3c3c2CCCC3)c(F)c1	K562	cell growth or viability, resazurin		72 h	GI50	1.1 µM
CCCCCCCCCCCCCCCCCCOc1ccccc1CC(=O)OCC[N+]1(C)CCCCC1	HOP-92	cell growth or viability, SRB		10 µM	inhibition	109%
Cc1n[nH]c2ccc3nc(-c4ccc(C(=O)NCCN(C)C)cc4)c4c(c3c12)CCCC4	K562	cell growth or viability, resazurin		72 h	GI50	1.2 µM
CN[C@H](CC(C)C)C(=O)N[C@H]1C(=O)N[C@@H](CC(N)=O)C(=O)N[C@H]2C(=O)N[C@H]3C(=O)N[C@H](C(=O)N[C@H](C(=O)O)c4cc(O)cc(O)c4-c4cc3ccc4O)[C@H](O)c3ccc(c(Cl)c3)Oc3cc2cc(c3O[C@@H]2O[C@H](CO)[C@@H](O)[C@H](O)[C@H]2O[C@H]2C[C@](C)(N)[C@H](O)[C@H](C)O2)Oc2ccc(cc2Cl)[C@H]1O	Staphylococcus epidermidis	microbial growth		clinical isolate	MIC50	0.5 µg/mL (≈ 0.345 µM)
Cc1ccc2[nH]nc(-c3nnc(Nc4ccc(Cl)cc4)s3)c2c1	Staphylococcus epidermidis	microbial growth	ATCC12228		MIC	133 µg/mL (≈ 389 µM)
CCCCCCCCCCCCCCCCCCOc1ccc(CC(=O)OCCC[N+](C)(C)C)cc1	HOP-62	cell growth or viability, SRB		10 µM	inhibition	8.58%
O=C(NCCCN1CCOCC1)c1ccc(-c2nc3ccc4[nH]ncc4c3c3c2CCCC3)cc1	K562	cell growth or viability, resazurin		72 h	GI50	> 10 µM
CCCCCCCCCCCCCCCCCCOc1cccc(CC(=O)OCC[N+]2(C)CCOCC2)c1	HOP-92	cell growth or viability, SRB		10 µM	inhibition	13.9%
CC(=O)NC[C@H]1CN(c2ccc(N3CCOCC3)c(F)c2)C(=O)O1	Staphylococcus epidermidis	microbial growth, broth dilution		clinical isolate	MIC50	0.5 µg/mL (≈ 1.48 µM)
Cc1ccc2[nH]nc(-c3nnc(Nc4ccc(Cl)c(Br)c4)s3)c2c1	Staphylococcus epidermidis	microbial growth	ATCC12228		MIC	235 µg/mL (≈ 558 µM)
CN(C)CCN(C)C(=O)c1ccc(-c2nc3ccc4[nH]ncc4c3c3c2CCCCC3)nc1	K562	cell growth or viability, resazurin		72 h	GI50	> 10 µM
CCCCCCCCCCCCCCCCCCOc1cccc(CC(=O)OCCC[N+](C)(C)C)c1	HOP-92	cell growth or viability, SRB		10 µM	inhibition	22.4%
CC[C@H]1OC(=O)[C@H](C)[C@@H](O[C@H]2C[C@@](C)(OC)[C@@H](O)[C@H](C)O2)[C@H](C)[C@@H](O[C@@H]2O[C@H](C)C[C@H](N(C)C)[C@H]2O)[C@](C)(O)C[C@@H](C)/C(=N\OCOCCOC)[C@H](C)[C@@H](O)[C@]1(C)O	Staphylococcus epidermidis	microbial growth		clinical isolate	MIC50	32 µg/mL (≈ 38.2 µM)
COC(=O)CNC(=O)C(=O)OC	OCI-Ly1	cell growth or viability, ATP luminescence		1 µM, 5 days	viability	146%
CCCCCCCCCCCCCCCCCCOc1ccccc1CC(=O)OCC[N+]1(C)CCOCC1	HOP-62	cell growth or viability, SRB		10 µM	inhibition	44.4%
Cc1ccc2[nH]nc(-c3nnc(Nc4ccc(Br)cc4)s3)c2c1	Staphylococcus epidermidis	microbial growth	ATCC12228		MIC	190 µg/mL (≈ 493 µM)
O=C(Nc1cccc(Br)c1)c1cccc(S(=O)(=O)N2CCCCCC2)c1	OCI-Ly1	cell growth or viability, ATP luminescence		0.1 µM, 5 days	viability	178%
CN(C)CCNC(=O)c1ccc(-c2nc3ccc4[nH]ncc4c3c3c2CC(F)(F)CC3)cc1	K562	cell growth or viability, resazurin		72 h	GI50	3.1 µM
O=C(NO)c1ccc(CC(=O)N(CCO)c2ccccc2)cc1	OCI-Ly1	cell growth or viability, ATP luminescence		0.5 µM, 5 days	viability	93.8%
CCCCCCCCCCCCCCCCCCOc1ccccc1CC(=O)OCCC[N+](C)(C)C	HOP-92	cell growth or viability, SRB		10 µM	inhibition	60.4%
Cc1ccc2[nH]nc(-c3nnc(Nc4ccc(F)cc4)s3)c2c1	Staphylococcus epidermidis	microbial growth	ATCC12228		MIC	123 µg/mL (≈ 377 µM)
O=C(Nc1ccc(Cl)cc1)C1CCCN(C(=O)c2cc(C(F)(F)F)cc(C(F)(F)F)c2)C1 (racemic)	OCI-Ly1	cell growth or viability, ATP luminescence		1 µM, 5 days	viability	161%
